CFTR F508del cor – CFTR F508del correction in bronchial cells; activity (quench increase), % at 7.58 µM; 350,000 compounds, 0.36% hits; CFBE cells, YFP halide quenching; stimulated with forskolin plus potentiator P3; % fluorescence drop versus neutral controls;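 active = mean added fluorescence quench of at least 8% versus neutral control, with both replicates also reaching 8%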;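 note: cells transiently co-express mutant CFTR-F508del with the halide-sensitive YFP; corrector assay measuring rescue of mutant channel to the surface after 24 h compound exposure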
ERAP1 inh – inhibitors of human ERAP1 aminopeptidase; recombinant ERAP1, Leu-AMC fluorescence, 60 min; inhibition, % at 10.7 µM; 340,000 compounds, 0.15% hits; AID 652197;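 active = mean replicate inhibition of at least 30%, or all replicates individually reaching that 30% level; inactive = mean below 30% and not every replicate reaching it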;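 note: 0% = neutral control wells and 100% = L-leucinethiol positive control wells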
DENV2 CPE rescue – protects cells from dengue virus 2 cytopathic effect. DENV2-infected cells, cytopathic effect rescue, plate reader. CPE inhibition, % at 9.99 µM. 350,000 compounds, 1.7% hits. AID 651640; in the data active = CPE inhibition above about 20%, passing the limit was not always enough; tested in BHK-21 cells;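 note: 0% = median of neutral control wells and 100% = median of positive control wells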
FGF22 binding – shifts melting point of recombinant human FGF22; Q9HCT0; recombinant FGF22 thermal shift, SYPRO orange fluorescence; percent of sucrose octasulfate shift, DMSO zero; activity (Tm shift, normalised), % at 9.99 µM; 340,000 compounds, 1.5% hits; AID 651658;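 active = mean Tm shift, scaled 0 neutral to 100 positive control, at about 1.3% or above, every replicate too, limit read from the data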
E-sel inducer – E-selectin induction on HUVECs; P16581; HUVEC E-selectin immunofluorescence imaging; normalized: neutral wells 0, TNF-alpha wells 100; AID 686992; activation, % at 7.58 µM; 260,000 compounds, 0.37% hits;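 active = mean E-selectin-positive cell signal at least 10% of the positive control, reached in at least 60% of replicates, without over 20% cell loss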
Target sequence (P16581 whole entry, looked up): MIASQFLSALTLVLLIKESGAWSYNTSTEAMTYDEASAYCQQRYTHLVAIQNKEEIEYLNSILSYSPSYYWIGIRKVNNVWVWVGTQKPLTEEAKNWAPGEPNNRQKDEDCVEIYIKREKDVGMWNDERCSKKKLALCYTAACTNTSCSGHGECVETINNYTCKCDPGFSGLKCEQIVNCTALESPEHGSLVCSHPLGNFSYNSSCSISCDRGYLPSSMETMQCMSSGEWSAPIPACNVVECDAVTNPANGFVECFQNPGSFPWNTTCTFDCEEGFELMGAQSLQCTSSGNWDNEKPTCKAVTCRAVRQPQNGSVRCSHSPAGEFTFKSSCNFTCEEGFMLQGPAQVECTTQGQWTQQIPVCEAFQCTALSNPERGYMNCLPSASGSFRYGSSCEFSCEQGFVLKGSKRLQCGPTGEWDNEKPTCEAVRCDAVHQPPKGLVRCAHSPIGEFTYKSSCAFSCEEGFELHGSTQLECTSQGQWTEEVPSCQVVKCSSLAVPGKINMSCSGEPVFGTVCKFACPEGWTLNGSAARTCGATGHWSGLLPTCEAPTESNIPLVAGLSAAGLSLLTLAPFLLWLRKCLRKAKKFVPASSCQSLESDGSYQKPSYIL
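Test system – human umbilical vein endothelial cells (HUVEC), E-selectin induction · Input – 3,000 HUVEC seeded per well · Buffer or medium – EGM-2, gelatin · Compound dosing – single-point compound dose · Detection – immunofluorescence imaging · Measure – percent E-selectin-positive cells · Controls – TNF-alpha high, DMSO low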
Active calls of the source: *; ? = inconclusive; / = no result given. A selection: hits, their analogues and other compounds. The true share with any hit is near 3.7%.

SMILES | CFTR F508del cor | ERAP1 inh | DENV2 CPE rescue | FGF22 binding | E-sel inducer
O=C(c1cccc(F)c1)N1CC2(C1)[C@H](c1ccccc1)[C@@H](CO)N2C(=O)C1CCCC1 | 2 | 0 | -7 | / | 0
O=C(/C=C/NNC(=O)c1ccc(Cl)cc1)c1ccccc1 | 3 | 1 | 1 | 44* | /
Cc1cc(C)c(S(=O)(=O)NCCn2c(C)cc3ccccc32)c(C)c1 | -1 | -1 | -5 | 0 | 101*
C[C@@H]1CN([C@H](C)CO)C(=O)c2cc(NC(=O)CCC(F)(F)F)ccc2O[C@@H]1CN(C)S(=O)(=O)c1cccs1 | 1 | 2 | 1 | 0 | 0
COc1ccc(C(=O)NC(C)Cc2c[nH]c3ccccc23)cc1 (stereo not drawn) | 3 | 3 | -3 | 43* | 0
COCCNC(=O)/C(C#N)=C/c1ccc(O)c([N+](=O)[O-])c1 | 0 | 10 | / | 43* | /
C[C@H](CO)N1C[C@H](C)[C@H](CN(C)Cc2ccc(C(F)(F)F)cc2)Oc2c(NC(=O)c3ccncc3)cccc2C1=O | -1 | 1 | 3 | 1 | 0
COc1ccc(NC(=O)c2cccc(S(=O)(=O)N3CCN(C)CC3)c2)c(OC)c1 | 0 | -3 | 1 | / | 0
COc1cc2c(cc1NC(=O)/C=C/c1ccc([N+](=O)[O-])cc1)oc1ccccc12 | -6 | -2 | 39* | 0 | /
CCCCCC(O)CCCC(=O)O (stereo not drawn) | -10 | -3 | 8 | 0 | 0
C[C@@H]1CCCCO[C@H](CN(C)S(=O)(=O)c2cccs2)[C@H](C)CN([C@@H](C)CO)C(=O)c2cc(NS(=O)(=O)c3ccccc3)ccc2O1 | 3 | -6 | 19 | / | /
C[C@H](CO)N1C[C@H](C)[C@@H](CN(C)S(=O)(=O)c2ccc(Cl)cc2)Oc2c(NC(=O)NC3CCCCC3)cccc2C1=O | 0 | 1 | 21* | 0 | 0
COc1ccc(-c2ccc(OC)c([C@H]3[C@H]4C=CC[C@@H](C)[C@@H]4C(=O)N3Cc3ccccc3)c2)cc1OC | 2 | 2 | 2 | 0 | 0
C[C@H](CO)N1C[C@H](C)[C@@H](CN(C)Cc2ccncc2)Oc2ccc(NS(C)(=O)=O)cc2C1=O | -2 | 0 | 2 | 0 | -11
COc1ccc(S(=O)(=O)N(C)C[C@@H]2OCCCC[C@H](C)Oc3ccc(NC(=O)Nc4cccc5ccccc45)cc3C(=O)N([C@H](C)CO)C[C@@H]2C)cc1 | -3 | -4 | 5 | 0 | 1
CCOc1ccc(/C=N/NC(=O)c2ccccc2Cl)cc1CN1CC2CC(C1)c1cccc(=O)n1C2 (stereo not drawn) | 3 | -5 | -6 | 0 | /
CCS(=O)(=O)N1CC2(C1)[C@H](c1ccccc1)[C@H](CO)N2C(=O)c1ccccc1 | 2 | -1 | -7 | / | 0
COc1cccc(CNC(=O)CN2C(=O)COc3ccc(S(=O)(=O)N4CCCCCC4)cc32)c1 | -1 | -1 | -6 | 0 | 43*
CN(C)CC(=O)N1CC[C@@H]2[C@H]1c1cc(-c3ccccc3)ccc1N(C)[C@H]2CO | 0 | -3 | -9 | 0 | 1
C1=CCN(c2nc(N3CCOCC3)nc(N3CCCc4ccccc43)n2)CC1 | 1 | 1 | 1 | 44* | 1
C[C@@H]1CCCCO[C@@H](CN(C)S(C)(=O)=O)[C@@H](C)CN([C@H](C)CO)C(=O)c2cc(NC(=O)CCCN(C)C)ccc2O1 | -2 | -1 | -3 | 0 | 49*
Cn1c(SCC(=O)Nc2ccc(F)cc2)nnc1-c1cccnc1 | 2 | -5 | 22* | 0 | 0
COc1ccc(CNC(=O)CCS(=O)(=O)c2ccc3c(c2)NC(=O)CS3)cc1 | -3 | 5 | 35* | 0 | 1
Cc1noc(C)c1NC(=O)Nc1cccc2c1O[C@H](CN(C)Cc1ccc(C(=O)O)cc1)[C@H](C)CN([C@H](C)CO)C2=O | 1 | 2 | -1 | 0 | /
COc1ccc(CCNc2ncnc3c2oc2ccccc23)cc1OC | 9.3* | -2 | / | 0 | /
SMILES | CFTR F508del cor | ERAP1 inh | DENV2 CPE rescue | FGF22 binding | E-sel inducer
Cc1ccc(C(=O)OCC(=O)N2C(C)CCCC2C)cc1S(=O)(=O)N1CCOCC1 (stereo not drawn) | 1 | 3 | 25* | 0 | 0
CN1C(=O)c2cc(NC(=O)c3ccccc3Cl)ccc2OC[C@H]2O[C@@H](CC(=O)O)CC[C@@H]21 | 0 | -2 | -11 | 0 | /
O=C(Nc1cccc(Cl)c1)Nc1sccc1-c1nc2ccccc2s1 | 1 | -4 | 63* | 0 | /
C[C@H]1CN([C@@H](C)CO)C(=O)Cc2cc(NC(=O)Cc3ccccc3)ccc2O[C@H]1CN(C)Cc1ccc(C(=O)Nc2ccccc2N)cc1 | 2 | -2 | -7 | 0 | 7
C[C@H]1CCCCO[C@@H](CN(C)C(=O)NC2CCCCC2)[C@@H](C)CN([C@@H](C)CO)C(=O)c2cc(NS(C)(=O)=O)ccc2O1 | 3 | / | -12 | 0 | /
COCCCN(Cc1ccco1)C(=O)Cn1ncc2c([nH]c3ccccc32)c1=O | 4 | 2 | 25* | 0 | /
Cc1ccc(-n2c(SCC(=O)NC3CCS(=O)(=O)C3)nc3ccccc3c2=O)c(C)c1 (stereo not drawn) | 0 | 6 | 38* | 0 | 1
O=C(NCCOc1ccccc1)C1CCCCC1 | -1 | 4 | 1 | 43* | 4
O=C(Nc1cc(Cl)cc(Cl)c1)N[C@H]1CC[C@@H](CCNS(=O)(=O)c2cccc(F)c2)O[C@@H]1CO | 5 | 1 | 0 | 0 | 0
CCCCCc1c(-c2ccccc2OC)ncn1CCc1ccccc1OC | 1 | 17 | 26* | 0 | 0
Cc1cccc(OCC(=O)NNC(=O)C2CCCCC2C(=O)O)c1 (stereo not drawn) | 0 | -2 | 22* | 0 | 1
CCN(Cc1ccc(OC)c(F)c1)C(=O)C1CCCO1 (stereo not drawn) | 1 | 50* | 0 | 0 | /
O=C(O)c1ccc(N2C(=O)c3cccc(Oc4ccc(Cl)cc4)c3C2=O)cc1 | 2 | 10 | 1 | 44* | /
C[C@@H]1CN([C@@H](C)CO)C(=O)c2cc(C#CC3CCCCC3)cnc2O[C@H]1CN(C)S(=O)(=O)c1ccc(F)cc1 | 3 | 1 | ? | 0 | 0
C[C@@H]1CN([C@@H](C)CO)C(=O)c2cc(NC(=O)Nc3cccc4ccccc34)ccc2O[C@@H]1CN(C)C(=O)Nc1ccc2c(c1)OCO2 | -1 | 0 | -5 | 0 | 0
